Assay results published in ChEMBL document CHEMBL1139931, “Synthesis and structure-activity relationships of novel pyrimido[1,2-b]indazoles as potential anticancer agents against A-549 cell lines” (2007).

test system: A549; experiment: Anticancer activity against human A549 cells at 1 nM after 12 hrs; type: functional; settings: A549, 12 h
Outline: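 A-549 cells seeded at 10,000 cells/well in 96-well plates, recovered overnight in 5% CO2, then exposed 12 h to compound at 1 nM/ml (in 1% DMSO in PBS). MTT added from a 5 mg/ml PBS stock, 5 h at 37 °C, medium removed, formazan dissolved in DMSO for 5 min at 37 °C. Growth inhibition read at 550 nm; duplicate runs.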

Compared with `N#Cc1c(C(F)(F)F)cc(-c2ccccc2)c2c1nn1c(-c3ccccc3)cc(-c3ccccc3)nc21`, `Cc1cc(-c2ccccc2)n2nc3c(C#N)c(C(F)(F)F)cc(-c4ccccc4)c3c2n1` is lower in inhibition at 0.001 µM: 5.96% for the first, 4.8% for the second.

First: Cc1ccc(-c2cc(C(F)(F)F)n3nc4c(C#N)c(C(F)(F)F)cc(-c5ccccc5)c4c3n2)cc1
Second: N#Cc1c(C(F)(F)F)cc(-c2ccccc2)c2c1nn1c(C(F)(F)F)cc(-c3ccccc3)nc21
The inhibition at 0.001 µM of the first is lower: 6.77% for the first, 8.9% for the second.

Going from `COc1cc([C@@H]2c3cc4c(cc3[C@@H](O[C@@H]3O[C@@H]5CO[C@@H](C)O[C@H]5[C@H](O)[C@H]3O)[C@H]3COC(=O)[C@H]23)OCO4)cc(OC)c1O` [ETOPOSIDE] to `CCOC(=O)c1cnc2c3c(C(F)(F)F)cc(-c4ccccc4)c(C#N)c3nn2c1N`, the inhibition at 0.001 µM rises from 1.15% to 10.7%.

Compared with `Cc1cc(-c2ccccc2)nc2c3c(C(F)(F)F)cc(-c4ccccc4)c(C#N)c3nn12`, `N#Cc1c(-c2ccccc2)cc(C(F)(F)F)c2c1nn1c(C(F)(F)F)cc(-c3ccccc3)nc21` is higher in inhibition at 0.001 µM: 13.3% for the first, 16.2% for the second.

First: Cc1cc(C)n2nc3c(C#N)c(-c4ccccc4)cc(C(F)(F)F)c3c2n1
Second: Cc1cc(C(F)(F)F)n2nc3c(C#N)c(C(F)(F)F)cc(-c4ccccc4)c3c2n1
The inhibition at 0.001 µM of the first is lower: 3.74% for the first, 6.44% for the second.

Going from `CCOC(=O)c1cnc2c3c(-c4ccccc4)cc(C(F)(F)F)c(C#N)c3nn2c1N` to `CCOC(=O)c1cnc2c3c(-c4ccccc4)cc(C(F)(F)F)c(C#N)c3nn2c1O`, the inhibition at 0.001 µM falls from 11% to 8.24%.

Going from `Cc1cc(=O)n2nc3c(C#N)c(C(F)(F)F)cc(-c4ccccc4)c3c2[nH]1` to `N#Cc1c(C(F)(F)F)cc(-c2ccccc2)c2c1nn1c(C(F)(F)F)cc(C(F)(F)F)nc21`, the inhibition at 0.001 µM rises from 0.44% to 10.2%.

`N#Cc1c(-c2ccccc2)cc(C(F)(F)F)c2c1nn1c(C(F)(F)F)cc(C(F)(F)F)nc21` gave an inhibition at 0.001 µM of 4.54%.
